Source: PubChem (several laboratories)
DAGLB inh: blocks human DAGLB lipase activity. inhibition, % at 5.17 µM. actives 0.059% (n = 340,000). Q8NCG7. HEK293T DAGLB membrane lysate, EnzChek fluorogenic substrate. AID 504411; in the data active = inhibition above about 34%
NRP1-CendR mod: NRP-1/CendR interaction modulation | O14786 | FAM-RPARPAR peptide binding to NRP-1, fluorescence polarization | inhibition, % at 25 µM | actives 0.85% (n = 360,000);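 active = inhibition or corrected inhibition above about 18%, plus a signal ratio from 0.5 to 1.5, limit read from the data, passing the limit was not always enough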
beta cell repl: induces beta-cell replication in MIN6 cells; MIN6 cells proliferation, ATPlite luminescence, 48 h; cells starved in 0.2% serum; 100% = growth in 10% serum; proliferation, % at 10 µM; actives 0.29% (n = 330,000); AID 2380;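 active = compounds whose signal lies at least 3.5 SD above the mean of all wells on their plate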
MT1-MMP act inh: MT1-MMP (human) activation inhibition; P50281; HT1080 RFP-PRO-GFP cells, GFP/RFP ratio fluorescence, overnight; percent of plate control window, DMSO zero; GFP/RFP ratio change, % at 20 µM; actives 0.061% (n = 360,000);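 active = GFP/RFP ratio change of at least 30% with cell ATP level not reduced by more than half and red fluorescence within 50% of control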
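Material – HT1080 RFP-PRO-GFP cells · Control set – DMSO wells and RFP-L50D-GFP cells · Incubation – overnight cell settling, then overnight compound exposure, 37 °C, 5% CO2 · Compound dosing – single-point 20 µM compound, 1% DMSO · Read-out – GFP/RFP fluorescence ratio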
Myeloid diff MLP: promotes myeloid progenitor differentiation; actives 1% (n = 360,000); calls only at 10 µM; AID 624256; ER-HoxA9 myeloid progenitors, lysozyme-GFP differentiation, flow cytometry;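 active = normalized GFP-positive differentiation at or above the plate's own cutoff, the solvent-only control mean plus 3 SD; inconclusive = no clear call, values can overlap the other calls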;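 also: cells exposed to compound for four days before flow analysis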
SENP1 FRET inh: inhibitors of human SENP1 SUMO protease catalytic domain; Q9P0U3; recombinant SENP1 catalytic domain, CyPet-SUMO1-YPet FRET cleavage; inhibition, % at 10 µM; actives 0.21% (n = 360,000); AID 624204;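 active = inhibition at least 30% at 10 µM, raw YFP signal under a set limit, fluorescence ratio 0.5 to 1.5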
Target sequence (Q9P0U3 419-644 limits assumed): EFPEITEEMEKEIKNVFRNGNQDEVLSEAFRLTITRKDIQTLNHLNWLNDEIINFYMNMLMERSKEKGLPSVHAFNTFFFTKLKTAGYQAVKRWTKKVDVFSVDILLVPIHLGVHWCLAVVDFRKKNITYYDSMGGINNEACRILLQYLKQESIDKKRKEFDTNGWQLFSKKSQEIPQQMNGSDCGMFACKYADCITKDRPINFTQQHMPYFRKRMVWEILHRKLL
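material = recombinant human SENP1 catalytic domain, His6-tagged | quantity = 20 pM enzyme | reagent = 25 nM SUMO1 FRET substrate | compound dosing = 10 µM single point, 0.5% DMSO | timing = 50 min enzyme reaction, room temperature, light-protected | detection = FRET, CFP and YFP emission | control set = no-enzyme low, enzyme-DMSO high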
Large screens that a line does not name were inactive; ! = not confirmed by another sample. Most compounds without a hit are left out; they make up all but 2.4% or so of the library.

Cc1ccccc1N1CCN(C(=O)c2ccccc2NC(=O)c2ccccc2C(=O)O)CC1	none
CC(C)OC(=O)/C=C1\C[C@@H](c2ccccc2C(F)(F)F)O[C@@H](c2ccccc2C(F)(F)F)O1	none (no result: DAGLB inh, beta cell repl)
CC(c1ccccc1)n1c(SCC(=O)N2CC(=O)Nc3ccccc32)nc2ccccc2c1=O (stereo unspecified)	none
O=C(O)c1cc(NC(=O)c2ccco2)cc(NC(=O)c2ccco2)c1	none
COc1ccc(CCN(/C=C2\Sc3ccccc3C2=O)C(C)=O)cc1OC	Myeloid diff MLP active (no result: DAGLB inh)
Cc1nc(NC(=O)c2ccccc2)sc1-c1cc(C(=O)NCCO)nn1Cc1ccccc1	none (no result: DAGLB inh, beta cell repl)
CC(C)Nc1nc(NC(C)C)nc(NS(=O)(=O)c2ccc(N)cc2)n1	none
C/C=C/c1cccc(-c2nc(C(=O)N3CCCCC3)cc3c2[C@H](CCO)N(C(=O)NC(C)C)C3)c1	NRP1-CendR mod 22 (no result: DAGLB inh, beta cell repl)
C/C(=N\NC(=O)c1ccc(CSc2cccc3cccnc23)cc1)C1CCCCC1	Myeloid diff MLP active
NC(=O)c1ccc(=O)n(C2OC(CO)C(O)C2O)c1 (stereo unspecified)	none (no result: beta cell repl)
Nc1c(C(=O)c2ccccc2)sc2snc(SCC(=O)c3ccccc3)c12	Myeloid diff MLP active
CCOC(=O)c1c(CC(C)C)csc1NC=O	NRP1-CendR mod 30
COc1ccc(CN2C(=O)C(CC(=O)NCCN3CCOCC3)CC(C(=O)N3CCCCCC3)=C2C)cc1 (stereo unspecified)	none (no result: DAGLB inh, beta cell repl)
CCCCOCC(O)Cn1c(C)nc2ccccc21 (stereo unspecified)	none
CCOC(=O)c1c(NC(=O)CCNCc2ccco2)sc2c1CCC2	none (no result: DAGLB inh, NRP1-CendR mod, MT1-MMP act inh, Myeloid diff MLP, SENP1 FRET inh)
OCCC1CN(Cc2nc3ccccc3s2)CCN1C1CCCC1 (stereo unspecified)	none
CC(C)NC(=S)NCc1cccnc1	none
Cc1ccc(NC(=O)COc2ccc3c(c2)OCO3)c(C)c1	NRP1-CendR mod 16
CCNC(=O)C1(C)CCCN1C(=O)c1ccc(C#N)cc1 (stereo unspecified)	none (no result: DAGLB inh, beta cell repl)
CCOc1ccc(C(=O)NCc2cccnc2)cc1[N+](=O)[O-]	NRP1-CendR mod 22
CCN(CC(=O)Nc1ccc(NC(C)=O)cc1)C(=O)COc1ccc(C(=O)c2ccccc2)cc1	none
CN(C[C@@H](CC1CCCCC1)N(C[C@H](Cc1ccccc1)N(CCc1ccccc1)N=O)N=O)N=O	none
O=C(O)CCCNc1cc(N2CCC3(CC2)OCCO3)c2noc3c2c1C(=O)c1ccccc1-3	none (no result: DAGLB inh, NRP1-CendR mod, MT1-MMP act inh, Myeloid diff MLP, SENP1 FRET inh)
C=CCNC(=O)c1onc(CSc2ccc(F)c(F)c2)c1C(=O)NCC=C	NRP1-CendR mod 25
O=c1cc(-c2ccc(O)c(O)c2)oc2cc(O[C@@H]3O[C@H](CO)[C@@H](O)[C@H](O)[C@H]3O)cc(O)c12	SENP1 FRET inh 34.1
CCCC(c1nnnn1CC1CCCO1)N1CCN(c2nc3ccccc3s2)CC1 (stereo unspecified)	none
COc1ccc(-n2nc(C)cc2N)cc1	none
CC1CN(C)C(c2ccccc2)C(C)C12NC(=O)NC2=O (stereo unspecified)	none
O=C(COC(=O)/C=C/c1ccc2ccccc2n1)NNC(=O)c1ccccc1	none (no result: beta cell repl)
COc1ccc(CNS(=O)(=O)c2ccc(C)cc2)cc1	NRP1-CendR mod 28
CCN(CC)C(=O)C1c2ccccc2Oc2ccccc21	Myeloid diff MLP active
COc1ccc(C2=Nc3ccccc3N(C(=O)c3ccncc3)C2C(=O)NC(C)(C)C)cc1 (stereo unspecified)	none (no result: DAGLB inh, beta cell repl)
CCOC(=O)c1ccccc1Nc1cn(C(C)=O)c2ccccc12	Myeloid diff MLP active
Cc1ccnc(NC(=O)CCC(=O)N(CC(=O)NC2CCCCC2)Cc2ccccc2)c1	NRP1-CendR mod 31
COc1ccc(-c2cc(C(F)F)n3ncc(C(=O)N4CCN(C(=O)c5ccco5)CC4)c3n2)cc1	Myeloid diff MLP active
Cc1ccc(Nc2nc(-c3ccc(S(=O)(=O)N4CCCC4)cc3)cs2)cc1C	none
O=C(CSc1nc2ncc(Cl)cc2[nH]1)c1c[nH]c2ccccc12	Myeloid diff MLP active
